Bioassay records as filed in PubChem BioAssay.
Sampled rows, rich in hits. Any-hit rate of the full collection: about 1.5%.
CXCR6 block: CXCR6 (human) receptor inhibition. O00574. CHO-K1 PathHunter CXCR6 beta-arrestin, luminescence. inhibition, % at 20 µM. hit rate 0.36% among 360,000; in the data active = inhibition above about 34%, passing the limit was not always enough;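 note: antagonist mode with CXCL16 agonist at 10 nM final; 0% = 10 nM CXCL16 with DMSO and 100% = unstimulated wells without agonist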
APJ antag: blocks the human apelin receptor APJ; P35414; CHO-K1 APJ beta-arrestin complementation, luminescence; inhibition, % at 20 µM; hit rate 0.32% among 330,000; AID 2521;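 active = inhibition above about 40% at 20 µM, limit read from the data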;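 note: cells challenged with 10 nM apelin-13 agonist together with compound; plate controls were apelin-13 plus DMSO wells for no effect and DMSO wells lacking apelin-13 for full effect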
APJ agonist: activates the human apelin receptor APJ; AID 2520; P35414; hit rate 0.11% among 330,000; CHO-K1 APJ PathHunter beta-arrestin, luminescence; 0% DMSO wells, 100% apelin; activation, % at 20 µM;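 active = activation more than six SD over the plate average, tested at 20 µM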;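 note: 0% = DMSO alone and 100% = apelin-13 at 10 nM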
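Assay system: engineered CHO-K1 APJ arrestin reporter cells; Amount: 1000 CHO-K1 reporter cells seeded per well; Dosing: one dose, 20 µM compound, 1% DMSO; Times: compound stimulation 90 min at 25 °C, detection 60 min; Measured by: luminescent beta-gal fragment complementation, chemiluminescent substrate; Read-out: APJ–arrestin association signal; Controls: DMSO vs Apelin-13 10 nM.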
EBI2 antag: blocks human EBI2 receptor beta-arrestin signaling; P32249; EBI2 beta-arrestin recruitment, luminescence, 7a,25-OHC stimulated; inhibition, % at 5 µM; hit rate 0.81% among 360,000; AID 651636; in the data active = inhibition above about 38%;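 note: enzyme fragment complementation signal reports receptor beta-arrestin coupling in cells; 0% = agonist plus DMSO wells and 100% = wells without agonist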
Target sequence (P32249 whole entry, looked up, the tested form may be a part): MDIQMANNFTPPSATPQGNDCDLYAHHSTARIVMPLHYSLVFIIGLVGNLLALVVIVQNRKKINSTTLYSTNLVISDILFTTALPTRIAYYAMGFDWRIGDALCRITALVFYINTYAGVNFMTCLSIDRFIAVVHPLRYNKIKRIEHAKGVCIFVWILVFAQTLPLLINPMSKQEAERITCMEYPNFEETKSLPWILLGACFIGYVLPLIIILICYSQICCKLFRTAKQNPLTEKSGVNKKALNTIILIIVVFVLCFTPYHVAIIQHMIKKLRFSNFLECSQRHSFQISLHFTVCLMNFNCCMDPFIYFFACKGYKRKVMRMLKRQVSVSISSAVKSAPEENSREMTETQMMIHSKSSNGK
CCR6 antag: CCR6 (human) receptor antagonism; CHO-K1 CCR6 PathHunter beta-arrestin, luminescence, CCL20-stimulated; inhibition, % at 20 µM; hit rate 0.49% among 340,000; AID 493098;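 active = compounds whose inhibition of the agonist-driven luminescence signal at 20 µM reaches about 50%, limit read from the data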;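 note: cells stimulated with CCL20 at 14 nM final; plate controls were DMSO with CCL20 for no effect and DMSO without agonist for full effect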
Numbers without * were called inactive; x = no result shown.

SMILES | CXCR6 block | APJ antag | APJ agonist | EBI2 antag | CCR6 antag
O=C(CN1C(=O)/C(=C\c2ccccc2Br)Oc2ccccc21)NCCCN1CCOCC1 | 1 | 17 | -4 | 4 | 68*
Cc1nc(NC(=O)CSc2nnnn2Cc2ccccc2)sc1C | -11 | -4 | -1 | 4 | 86*
COC(=O)c1ccccc1NC(=O)C1CCN(c2ncnc3c2nc2n3CCCCC2)CC1 | -5 | 4 | -2 | -11 | 21
CCOc1ccc(N2C(=O)CC(Sc3nnnn3-c3ccccc3)C2=O)cc1 (stereo not given) | 52* | x | x | -1 | x
COc1ccc(OC)c(S(=O)(=O)ON2C(=O)c3ccccc3C2=O)c1 | 11 | 20 | 1 | -6 | 57*
CC[C@]12C(=O)N(C)C[C@H]([C@@H]3C(=O)N(C)C(=O)[C@@H]31)N2C(=O)c1ccc(C(C)(C)C)cc1 | 1 | x | x | -2 | -3
Cc1ccccc1Oc1cc(-n2ncc(Cl)c(Cl)c2=O)ncn1 | 46* | x | x | 68* | 65*
CCCn1cnc2c(sc3nc4c(cc32)CSC(C)(C)C4)c1=O | -5 | -1 | 2 | 4 | -6
Cc1cc(C(=O)NCC(=O)OCC(=O)NCC2CCCO2)ccc1[N+](=O)[O-] (stereo not given) | 7 | 4 | -5 | -10 | 11
CCOc1ccccc1-c1c2cc(O)c(=O)cc-2oc2cc(O)c(O)cc12 | 27 | x | x | -1 | 56*
CN1CCN(c2ccc([N+](=O)[O-])c(-n3nc(-c4ccccc4)c4ccccc4c3=O)c2)CC1 | 18 | 15 | -4 | -3 | 52*
COc1ccc(-n2c(-c3ccco3)nc3c(cnn3-c3ccccc3C)c2=O)cc1 | -2 | -8 | -2 | -17 | 9
C[C@H](CO)N1C[C@H](C)[C@@H](CN(C)C(=O)Nc2ccc(C(F)(F)F)cc2)Oc2c(NC(=O)Nc3ccc(C(F)(F)F)cc3)cccc2C1=O | -19 | -6 | 0 | 43* | -11
CN(CCOc1ccc(Cl)cc1)C(=O)c1cccc(S(=O)(=O)N2CCN(c3ccc(F)cc3)CC2)c1 | 21 | x | x | 56* | 7
Cc1c(N2C(=O)/C(=C3/C(=O)N(C)c4ccccc43)SC2=S)c(=O)n(-c2ccccc2)n1C | 28 | -10 | -1 | 8 | 37
N#CCCN1CCCc2cc(N=Nc3ccc(C(F)(F)F)cc3)ccc21 | 17 | 30 | -6 | 56* | 30
CC(C)Oc1ccc(F)cc1-c1cc(C(=O)NCc2ccc(F)cc2)[nH]n1 | -1 | x | x | -1 | x
O=C(COc1cccc(Br)c1)NN=C1c2ccccc2-c2ccccc21 | -6 | 2 | -1 | -2 | 8
O=C1OC2(c3ccccc31)c1cc(I)c(O)c(I)c1Oc1c2cc(I)c(O)c1I | x | 46* | -9 | x | x
COC(=O)[C@]12CCCCC=C1N(Cc1ccccc1)C(=O)[C@H](CC(=O)NCCc1ccccc1OC)C2 | 7 | x | x | 6 | x
CCOC(=O)/C(=C\c1ccccc1)C(=O)c1cc(C(C)=O)c(Nc2ccccc2)s1 | 11 | 17 | 6 | 48* | 27
O=C(OCc1ccccc1)N1Cc2ccnnc2CC1c1ccccc1Br (stereo not given) | -9 | x | x | 7 | x
CCc1nnc(NC(=O)c2cccc(C(=O)Nc3nnc(CC)s3)n2)s1 | 52* | x | x | 27 | 73*
COc1ccc(/C(C)=N/Nc2ncc(Cl)cc2Cl)c(O)c1 | 2 | 11 | -1 | 43* | 22
NS(=O)(=O)c1ccc(N=C2C(=O)Nc3ccccc32)cc1 | 1 | 18 | -3 | 8 | -8
SMILES | CXCR6 block | APJ antag | APJ agonist | EBI2 antag | CCR6 antag
OC(CNCCc1ccc(C(F)(F)F)cc1)COC(c1ccccc1)c1ccccc1 (stereo not given) | 32 | -27 | -1 | 20 | 60*
CCOC(=O)C1=C(C)N(C)C(=O)NC1c1c(C)nn(-c2ccc(C)cc2)c1Cl (stereo not given) | 3 | 2 | -3 | -7 | 10
COc1cccc(C(=O)Nc2ccc3c(c2)C(=O)N(CC2CCCO2)C3=O)c1 (stereo not given) | -8 | -26 | 7 | 14 | 11
N#C/C(=C\C1=C(N2CCOCC2)C(=C\c2ccc(Cl)cc2)/CC1)C(=O)Nc1ccccc1F | 11 | x | x | 14 | 31
COc1ccc([C@H]2CC(=O)C=C(c3cccc(Br)c3)C2)cc1 | 2 | 8 | -3 | 41 | 19
CCC(c1nnnn1-c1ccc2c(c1)OCCO2)N1CCN(C(C)=O)CC1 (stereo not given) | -3 | x | x | 2 | x
N#Cc1ccc(OCC(=O)N2CCN(c3ccc(C(F)(F)F)cn3)CC2)cc1 | -14 | -5 | 1 | 59* | -7
CC(C)(C)NC(=O)CSc1ccc(S(=O)(=O)N2CCOCC2)cn1 | -2 | 13 | -2 | -19 | 7
OC1COC(c2ccccc2)OC1C(O)C1OC(c2ccccc2)OCC1O (stereo not given) | 4 | x | x | -2 | 8
COC1=CC(=O)C=C(OC)C1=O | 81* | x | x | -10 | 86*
Cc1ccc2nc3cc([N+](=O)[O-])cc([N+](=O)[O-])c3cc2c1 | 23 | x | x | 53* | 50
O=C(O)Cn1c(=O)n(Cc2ccccc2)c2ccccc21 | 3 | 10 | -3 | -3 | 4
CC1=NNC(=O)/C1=C\c1cn(-c2ccccc2)nc1-c1ccc(Cl)cc1 | -4 | -27 | 38* | 91* | -11
COc1ccccc1/C=C/C(=O)/C=C/c1ccccc1O | 14 | x | x | 44* | 30
COc1cc(/C=C(\C#N)C(=O)NCc2ccccc2)ccc1OCc1ccc(C(=O)O)cc1 | 6 | 13 | 1 | -8 | 9
COC(=O)C1CN(S(=O)(=O)c2ccc(C)cc2)CCN1S(=O)(=O)c1ccc(C)cc1 (stereo not given) | 2 | 12 | -3 | 55* | 8
CCc1ccc(C2C(C#N)=C(N)C(C#N)(C#N)C3=CCC(C(C)(C)C)CC32)cc1 (stereo not given) | 42* | 24 | -1 | 29 | 68*
O=S1(=O)CC(N2CCCC2)CN1Cc1cn(Cc2ccc(Cl)cc2)nn1 (stereo not given) | 5 | x | x | -1 | x
Cc1cccc(C)c1-n1nnnc1C(c1ccnc2ccccc12)N1CCCC1 (stereo not given) | 8 | x | x | 6 | x
CC(C)(C)c1cc(C(c2cccnc2)N2CCN(CCO)CC2)cc(C(C)(C)C)c1O (stereo not given) | 27 | 23 | 4 | 3 | 62*
COc1cc(-c2nc(-c3ccccc3)c(-c3cc([N+](=O)[O-])ccc3C)[nH]2)cc(OC)c1OC | 49* | 29 | -5 | 38* | 14
Cc1cc(C(=O)N2CCC2(C)C(=O)NS(=O)(=O)c2cccc(OC(F)F)c2)nn1C (stereo not given) | 2 | x | x | -3 | x
O=C1CNC(=S)N1c1nc(-c2ccccc2)cs1 | 19 | 3 | -4 | -12 | 30
CN(C)S(=O)(=O)c1ccc(C(=O)Nc2nc(-c3cccs3)cs2)cc1 | 2 | 1 | 0 | 77* | 10
O=C(NNc1ncc(C(F)(F)F)cc1Cl)c1ccc(Cl)c(Cl)c1 | -4 | 13 | -5 | -1 | 22
NC(=O)COC(=O)CCSc1ccc(Cl)cc1 | -12 | -16 | 2 | -1 | 8
